{
  "source": "ChEMBL document CHEMBL3271971",
  "about": "“Antineoplastic and biochemical properties of arylsulfonylhydrazones of 2-formylpyridine N-oxide” (J Med Chem, 1976)",
  "key": {"Mus musculus [1]": {"system": "Mus musculus", "assay": "Toxicity in C3H mouse allografted with mouse Hepa129 cells assessed as change in body weight at 60 mg/kg administered qd for 6 days (reference value: 13.5%)", "assay_type": "organism-based", "design": "dose 60 mg/kg", "conditions": "in vivo, 144 h", "method_in_brief": "(§1)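 Ascitic tumors were transplanted from a donor mouse bearing a 7-day tumor. Daily doses were given for six consecutive days. Percentage body-weight change from onset to termination of therapy served as the index of drug toxicity.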"}, "Mus musculus [2]": {"system": "Mus musculus", "assay": "Effect on protein synthesis in tumor of CD-1 mouse allografted with mouse S180A cells assessed as [14C]-leucine incorporation at 40 mg/kg, ip pretreated for 1 hr followed by radiotracer-addition measured after 1 hr relative to control", "assay_type": "functional", "conditions": "route intraperitoneal", "method_in_brief": "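Sarcoma 180 ascites cells implanted 6 days earlier. Mice received a single ip dose of 10–80 mg/kg, then 1 h later an ip tracer: 200 μg thymidine-3H, 200 μg uridine-3H or 125 μg DL-leucine-14C. Tracer was incorporated for 1 h. Specific activity of tumor-cell DNA, RNA or protein is expressed as % of untreated controls. Values are means of 4-16 mice, each analyzed separately.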"}, "[3]": {"assay": "Antineoplastic activity against mouse S180A cells allografted in CD-1 mouse assessed as mouse survival at maximum effective dose administered qd for 6 days measured for 50 days relative to control", "assay_type": "functional", "method_in_brief": "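Sarcoma 180 ascites cells were transplanted from a donor mouse bearing a 7-day tumour. Each agent was tested at 10–60 mg/kg/day, once daily for six consecutive days, starting 24 h after transplantation, in groups of 5–10 mice. Pooled untreated controls totalled 40 mice. Mice surviving beyond 50 days were counted as 50-day survivors, and body-weight change over therapy served as the toxicity index.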"}, "[4]": {"assay": "Antineoplastic activity against mouse S180A cells allografted in CD-1 mouse assessed as average survival at 40 mg/kg administered qd for 6 days (reference value: 12.9 +/- 1.2 days)", "assay_type": "functional", "method_in_brief": "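Ascitic tumours were transplanted from an appropriate donor mouse carrying a 7-day tumour growth. Drug was given at 10–60 mg/kg/day for six consecutive days. Sensitivity was judged by prolongation of survival time relative to untreated tumour-bearing controls. Mice were weighed throughout, and percentage weight change from onset to end of therapy indicated toxicity.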"}, "Mus musculus [5]": {"system": "Mus musculus", "assay": "Toxicity in CD-1 mouse allografted with mouse S180A cells assessed as change in body weight at 60 mg/kg administered qd for 6 days (reference value: 23.2%)", "assay_type": "organism-based", "design": "dose 60 mg/kg", "conditions": "in vivo, 144 h"}, "Mus musculus [6]": {"system": "Mus musculus", "assay": "Toxicity in CD-1 mouse allografted with 1-formylisoquinoline thiosemicarbazone-resistant mouse S180A cells assessed as change in body weight at 60 mg/kg administered qd for 6 days (reference value: 29.6%)", "assay_type": "organism-based", "design": "dose 60 mg/kg", "conditions": "in vivo, 144 h", "method_in_brief": "as §1"}},
  "data": [
    {"smiles": "Cc1ccc(S(=O)(=O)N/N=C/c2cccc[n+]2[O-])cc1", "values": [
      {"measurement": "Activity", "setting": "Mus musculus [1]", "result": -1.6, "unit": "%"},
      {"measurement": "Activity", "setting": "Mus musculus [2]", "result": 93, "unit": "%"},
      {"measurement": "Survival", "setting": "[3]", "result": 0, "unit": "%"},
      {"measurement": "Survival", "setting": "[4]", "result": 36.3, "unit": "days"},
      {"measurement": "Activity", "setting": "Mus musculus [5]", "result": -8, "unit": "%"},
      {"measurement": "Activity", "setting": "Mus musculus [6]", "result": 0, "unit": "%"}
    ]}
  ]
}
